MrgX1 antagonist – human MrgX1 receptor antagonism, primary screen. Q96LB2. MRGX1-HEK293 calcium flux, Fluo-4, BAM8-22 antagonism; active compounds read low. B-score at 10 µM. actives 1.3% (n = 310,000). AID 588676;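 active = calcium-response B-score plate-corrected more than 3 library SD below zero, starting fluorescence within 5 deviations, no agonist response on first addition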;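 note: peak minus trough fluorescence over baseline after final BAM8-22 challenge near maximal dose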
Target sequence (Q96LB2 whole entry, looked up): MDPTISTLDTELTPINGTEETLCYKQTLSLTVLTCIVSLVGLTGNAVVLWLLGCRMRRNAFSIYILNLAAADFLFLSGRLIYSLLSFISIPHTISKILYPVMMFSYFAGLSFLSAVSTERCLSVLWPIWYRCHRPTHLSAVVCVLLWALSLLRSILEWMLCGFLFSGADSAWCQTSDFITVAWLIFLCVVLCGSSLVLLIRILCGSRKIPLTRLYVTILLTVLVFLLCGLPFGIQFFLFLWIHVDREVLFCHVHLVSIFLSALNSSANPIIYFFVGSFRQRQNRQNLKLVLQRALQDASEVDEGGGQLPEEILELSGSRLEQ
RGS4 inh – inhibitors of human RGS4; HEK293 M3R/RGS4 inducible, Fluo-4 calcium flux; active compounds read high; triggered by carbachol at its EC20; B-score at 10 µM; actives 0.45% (n = 310,000); AID 463165;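 active = B-score, a plate-corrected calcium signal, over three deviations above library mean, with baseline fluorescence within five deviations of library mean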;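 note: RGS4 expression induced by doxycycline in cells with stable M3 receptor; B-score is computed from the integrated fluorescence ratio over baseline after carbachol; higher B-score means a larger calcium signal and so more RGS4 inhibition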
Target sequence (P49798 whole entry, looked up): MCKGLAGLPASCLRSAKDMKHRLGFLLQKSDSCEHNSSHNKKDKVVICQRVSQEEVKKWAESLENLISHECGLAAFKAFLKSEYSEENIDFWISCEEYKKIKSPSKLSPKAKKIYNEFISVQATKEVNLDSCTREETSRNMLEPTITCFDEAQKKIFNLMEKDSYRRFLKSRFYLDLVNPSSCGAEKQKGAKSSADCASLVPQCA
RGS4 act – potentiators or activators of RGS4. AID 463111. HEK293 M3R/inducible RGS4, carbachol calcium flux Fluo4; active compounds read low. actives 0.92% (n = 310,000). B-score at 10 µM;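 active = B-score of the integrated calcium signal more than 4 SD below the library mean, with starting fluorescence not abnormally high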;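 note: negative B-score means reduced calcium response which marks RGS4 activation or potentiation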
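Reagent: ECmax carbachol challenge; Test system: M3R-expressing HEK293 line, RGS4 induced by doxycycline; Schedule: overnight RGS4 induction, 30 min dye load 37 °C, 20 min compound RT; Detection: calcium dye Fluo4 fluorescence; Read-out: Agonist-evoked peak-minus-minimum fluorescence over baseline, integrated ratio, B score.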
MrgX1 PAM – allosterically activates human MrgX1 receptor signaling; Q96LB2; MrgX1-HEK293, Fluo-4 calcium flux, FDSS; active compounds read high; B-score at 10 µM; actives 0.63% (n = 310,000);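 active = plate-corrected calcium response at least 3 library SD above typical, normal starting fluorescence, not activating the receptor alone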;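 note: compound read alongside a low EC10 to EC30 dose of BAM8-22 agonist; peak minus trough fluorescence over baseline measured at the second addition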
MrgX1 ag – activates human MrgX1 receptor signaling | Q96LB2 | MrgX1-HEK293 cells, Fluo-4 calcium fluorescence, agonist mode; active compounds read high | B-score at 10 µM | actives 0.44% (n = 310,000) | AID 588627;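 active = calcium response B-score plate-corrected fluorescence ratio at least 3 library SD, with starting fluorescence B-score inside 5 SD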
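Assay system: MrgX1-expressing HEK293 cells / Amount: fifteen thousand cells per well / Doses: test compound in the initial addition of three / Timing: cells plated overnight, dye loaded 0.5 h 37 °C, 0.5 h room temperature / Technique: kinetic calcium dye fluorescence, Fluo-4 NW / Control set: positive and negative controls per plate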
RGS4 block valid – RGS4 inhibitor validation | shares compounds with RGS4 inh | HEK293 M3R/RGS4, carbachol calcium Fluo-4 fluorescence; carbachol added at its EC20; 0 = buffer wells, 100 = carbachol control | calcium response, % at 10 µM | actives 65% (n = 1,700);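 active = duplicate-averaged calcium response above the buffer-only control mean plus 5 SD of those controls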;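 note: integrated fluorescence ratio F max minus min over baseline F0; higher response in RGS4-induced cells means RGS4 inhibition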
RGS4 uninduced – counter-screen for RGS4 inhibitors: effect in non-induced cells. shares compounds with RGS4 inh. HEK293 M3R non-induced, carbachol calcium Fluo-4; submaximal (EC20) carbachol stimulus; buffer wells 0%, carbachol control wells 100%. activity (percent), % at 10 µM. actives 20% (n = 1,900); call rule not given here;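 note: RGS4 induction absent so cells express M3R without RGS4; higher means more calcium signal and flags a non-specific hit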
M3R basal Ca ctr – second RGS4 inhibitor counter-screen in uninduced cells lacking carbachol. HEK293 M3R/RGS4 non-induced, Fluo-4 calcium, no carbachol; normalised: buffer wells 0%, carbachol wells 100%. calcium response (agonist-mode artifact), % at 10 µM. shares compounds with RGS4 inh. actives 22% (n = 1,900). AID 493001;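 active = duplicate-averaged calcium rise in uninduced cells above buffer wells' mean plus 5 SD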
A number is an active result; 0 = inactive; - = not tested or not shown. Shown are actives, neighbours in structure and some others; about 3.5% of the full set was active somewhere.

SMILES	MrgX1 antagonist	RGS4 inh	RGS4 act	MrgX1 PAM	MrgX1 ag	RGS4 block valid	RGS4 uninduced	M3R basal Ca ctr
Cc1cc(NS(=O)(=O)c2ccc(NC(=O)c3ccc([N+](=O)[O-])c(Cl)c3)cc2)no1	0	0	0	0	0	-	-	-
CCC(=O)NC(=S)NNC(=O)c1ccc([N+](=O)[O-])cc1	0	0	0	0	0	-	-	-
Nc1n[nH]c(C2CC2)c1N=Nc1ccc(Cl)cc1	0	7	0	0	0	6.5%	0	0
CC(C)=CCc1c(O)cc(O)c2c(=O)c3c(CC=C(C)C)c(O)ccc3oc12	0	0	0	0	0	-	-	-
COc1ccc(C2C(C#N)=C(N)Oc3cc(O)ccc32)cc1OC (stereo unspecified)	0	0	0	0	0	-	0	0
Cc1c(C(=O)OCC(=O)N2C(C)CCCC2C)oc2ccccc12 (stereo unspecified)	0	0	0	0	0	-	-	-
CCC1(CC)Cc2ccccc2-c2nc(NCCCO)[nH]c(=O)c21	0	37	0	0	0	71%	53%	7.5%
O=C(O)CCc1ccc(-c2ccccc2)o1	0	5.06	0	0	0	5.0%	0	0
CCC(=O)N1CCN(c2ccc(NC(=O)c3ccco3)cc2Cl)CC1	-	0	0	-	-	-	-	-
COC(=O)c1ccc2[nH]c3c(c2c1)CC(C)CC3 (stereo unspecified)	0	0	0	0	0	-	-	-
O=S(=O)(/N=C(/Sc1ccccc1)c1ccccc1)c1ccccc1	0	13	0	0	0	16%	0	22%
CCC(=O)c1ccc(OCC(=O)OCC(=O)N2CCc3ccccc32)cc1	0	0	0	0	0	-	-	-
Cc1nn(C)cc1C(C(=O)NC1CCCCC1)N(Cc1ccc(F)cc1)C(=O)c1cnccn1 (stereo unspecified)	0	0	0	0	0	-	-	-
Cc1c(C(=O)Oc2cccc3cccnc23)cccc1[N+](=O)[O-]	0	10	0	0	0	56%	0	0
O=C(NCc1ccccc1)c1ccc2c(=O)[nH]c3c(C(=O)NCC4CCCO4)sc(=S)n3c2c1 (stereo unspecified)	0	0	0	0	0	-	-	-
COc1ccc(NS(=O)(=O)c2ccc(OCC(=O)N3CCOCC3)cc2)cc1Cl	0	0	0	0	0	-	-	-
CN(Cc1cccc(Cl)c1)C(=O)C1CCC(=O)N(C2CC2)C1 (stereo unspecified)	0	0	0	0	0	-	-	-
CCC(C(=O)N1CCOCC1)n1nc(C)c2c(C)n(-c3ccccc3)nc2c1=O (stereo unspecified)	0	9	0	0	0	5.0%	0	0
O=C1C(Cl)=C(N2CCC(C(=O)O)CC2)C(=O)c2ccccc21	0	8.8	0	15	0	39%	0	0
CCCOc1ccc(/C(O)=C2/C(=O)C(=O)N(CCCn3ccnc3)C2c2cccnc2)cc1 (stereo unspecified)	0	0	0	0	0	-	-	-
COc1cc(C2C3=C(CCCC3=O)Nc3ccc4ncccc4c32)ccc1O (stereo unspecified)	0	0	0	0	0	-	-	-
CC(C)(C)c1cc(N2CCOCC2)n2ncc(-c3ccc(Cl)cc3)c2n1	0	11	0	0	0	27%	47%	0
Cc1ccc(C)c(/C=C/C(=O)c2ccccc(=O)c2O)c1	0	7.5	0	0	0	14.5%	0	39.5%
Cc1ccccc1OCCNc1cc(N2CCN(CCO)CC2)ccc1[N+](=O)[O-]	0	0	0	0	0	-	-	-
Cc1c(N=NC2=C(O)CC(C)(C)CC2=O)cc2c(c1[N+](=O)[O-])C(C)(C)CC2(C)C	0	7.4	0	0	0	28%	0	0
SMILES	MrgX1 antagonist	RGS4 inh	RGS4 act	MrgX1 PAM	MrgX1 ag	RGS4 block valid	RGS4 uninduced	M3R basal Ca ctr
O=C1Nc2ccccc2/C1=N/N=C/c1cccc(O)c1	0	8.95	0	0	0	19.5%	47.0%	0
CC(=O)N1CCOc2ccc(S(=O)(=O)N3CC(C)CC(C)C3)cc21 (stereo unspecified)	0	0	0	0	0	-	-	-
CC(=O)c1cn(-c2ccc(Cl)cc2)c(=O)[nH]c1=O	0	0	0	0	0	-	-	-
O=C(N/N=C/c1ccc(O)cc1O)/C(=C/c1ccccc1)CCO	0	9.6	0	0	0	53%	38%	0
CC(=O)N1c2ccc(S(=O)(=O)N3CCC(C(=O)Nc4cccc(C(F)(F)F)c4)CC3)cc2CC1C (stereo unspecified)	0	0	0	0	0	-	-	-
COP(=O)(OC)c1nc(-c2ccccc2)oc1N1CCOCC1	0	0	0	0	0	-	-	-
O=C(/C=C/c1ccccc1Cl)c1ccccc(=O)c1O	0	18	0	8.08	0	44.5%	0	10.5%
O=C(Oc1cccc2cccnc12)c1cccs1	0	7.3	0	0	0	48%	0	0
Cc1cccc(C(=O)NCCNc2nc3cc(C)c(C)cc3cc2C)c1	0	0	0	0	0	0	0	0
CC(=O)Nc1ccc(-c2cc(NC(C)=O)n(-c3ccccc3)n2)cc1	0	0	0	0	0	-	-	-
COc1ccc(C)cc1NS(=O)(=O)c1ccc(NC(=O)CN(c2cc([N+](=O)[O-])ccc2C)S(C)(=O)=O)cc1	0	0	0	0	0	-	0	0
C=CCC(O)(CCN1CCCCC1)c1ccccc1 (stereo unspecified)	0	0	0	0	0	-	-	-
CC(=O)C1=C(C)OC(N)=C(C#N)C1c1cccc([N+](=O)[O-])c1 (stereo unspecified)	0	7.18	0	0	0	0	0	0
O=C(NCc1cccnc1)C1CC(c2ccc(Cl)c(Cl)c2)=NO1 (stereo unspecified)	0	0	0	0	0	-	-	-
COC(=O)C1=C(C)N(c2ccc(OC)cc2)C(C)=C(C(=O)OC)C1c1ccccc1	0	0	0	0	0	-	-	-
COC(=O)c1ccc(NC(=O)CNS(=O)(=O)c2cccs2)cc1	0	0	0	0	0	-	-	-
Cc1ccc(NC(=O)CN2CCCC2)cc1Br	0	0	0	0	0	-	-	-
CCOC(=O)c1sc(N2C(=O)C(O)=C(C(=O)c3ccco3)C2c2ccco2)nc1C (stereo unspecified)	0	0	0	0	0	-	-	-
Cc1ccc(C)c(N2CCN(CCCNC(=O)Cn3c(=O)c4cccn4c4cccnc43)CC2)c1	0	0	0	0	0	-	-	-
